Assay results reported in ChEMBL document CHEMBL4257540, “Structure-based virtual screening and ADME/T-based prediction analysis for the discovery of novel antifungal CYP51 inhibitors” (Medchemcomm, 2018).
≈ marks a conversion by molar mass, not a printed value.

What was measured:
[1] = molecular target: T1, Lanosterol 14-alpha demethylase (Candida albicans (strain SC5314 / ATCC MYA-2876) (Yeast), UniProt P10613); assay: Inhibition of CYP51 in Candida albicans SC5314 assessed as lanosterol content at 8 ug/ml after 16 hrs by GC/MS analysis (reference value: 3.9%); parameters: scale not given: the % may be the effect or the level left; conditions: candida albicans sc5314, 16 h
[2] = tested on: Candida albicans; assay: Antifungal activity against fluconazole-resistant Candida albicans 100 by broth microdilution method; format: functional
In short: (§1)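 Broth microdilution MIC per NCCLS guidelines; strains from a Chinese medical fungus preservation centre and Shenyang Pharmaceutical University. Cultures kept at 35 °C with daily growth observation.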

[3] = tested on: Candida albicans; assay: Antifungal activity against fluconazole-resistant Candida albicans 103 by broth microdilution method; format: functional; in short: as §1
[4] = tested on: Candida albicans; assay: Antifungal activity against Candida albicans ATCC 10231 by broth microdilution method; format: functional; in short: as §1
[5] = molecular target: T1, Lanosterol 14-alpha demethylase; assay: Inhibition of CYP51 in Candida albicans SC5314 assessed as obtusifoliol content at 8 ug/ml after 16 hrs by GC/MS analysis relative to control; parameters: scale not given: the % may be the effect or the level left; conditions: candida albicans sc5314, 16 h
[6] = molecular target: T1, Lanosterol 14-alpha demethylase; assay: Inhibition of CYP51 in Candida albicans SC5314 assessed as eburicol content at 8 ug/ml after 16 hrs by GC/MS analysis relative to control; parameters: scale not given: the % may be the effect or the level left; conditions: candida albicans sc5314, 16 h
[7] = molecular target: T1, Lanosterol 14-alpha demethylase; assay: Inhibition of CYP51 in Candida albicans SC5314 assessed as unidentified sterol content at 8 ug/ml after 16 hrs by GC/MS analysis (reference value: 5.8%); parameters: scale not given: the % may be the effect or the level left; conditions: candida albicans sc5314, 16 h
[8] = molecular target: T1, Lanosterol 14-alpha demethylase; assay: Inhibition of CYP51 in Candida albicans SC5314 assessed as ergosterol content at 8 ug/ml after 16 hrs by GC/MS analysis (reference value: 90.3%); parameters: scale not given: the % may be the effect or the level left; conditions: candida albicans sc5314, 16 h
[9] = tested on: Nakaseomyces glabratus; assay: Antifungal activity against Candida glabrata ATCC 0001 by broth microdilution method; format: functional
In short: (§2)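 MIC per NCCLS broth microdilution. Fungi incubated at 35 °C and growth checked daily. Fluconazole served as positive control.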

[10] = tested on: Candida tropicalis; assay: Antifungal activity against Candida tropicalis ATCC 1369 by broth microdilution method; format: functional; in short: as §2
[11] = tested on: Pichia kudriavzevii; assay: Antifungal activity against Candida krusei ATCC 6258 by broth microdilution method; format: functional; in short: as §2
[12] = tested on: Aspergillus fumigatus; assay: Antifungal activity against Aspergillus fumigatus KM8001 by broth microdilution method; format: functional; in short: as §2

T1 sequence (P10613 whole entry): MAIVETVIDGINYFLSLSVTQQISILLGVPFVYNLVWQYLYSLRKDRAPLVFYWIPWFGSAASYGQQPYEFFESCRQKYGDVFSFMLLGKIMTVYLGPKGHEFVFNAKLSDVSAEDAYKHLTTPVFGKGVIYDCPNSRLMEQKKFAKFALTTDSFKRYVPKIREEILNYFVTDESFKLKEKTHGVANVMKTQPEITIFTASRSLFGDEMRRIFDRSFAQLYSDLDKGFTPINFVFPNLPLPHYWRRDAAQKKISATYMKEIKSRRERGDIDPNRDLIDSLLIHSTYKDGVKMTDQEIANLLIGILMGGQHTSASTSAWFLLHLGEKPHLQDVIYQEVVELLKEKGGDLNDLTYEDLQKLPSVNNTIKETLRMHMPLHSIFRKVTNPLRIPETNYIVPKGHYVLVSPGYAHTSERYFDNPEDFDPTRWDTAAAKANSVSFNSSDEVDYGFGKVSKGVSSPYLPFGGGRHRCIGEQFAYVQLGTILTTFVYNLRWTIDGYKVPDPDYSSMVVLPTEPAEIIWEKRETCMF

Row | SMILES | Activity [1] | MIC [2] | MIC [3] | MIC [4] | Activity [5] | Activity [6] | Activity [7] | Activity [8] | MIC [9] | MIC [10] | MIC [11] | MIC [12]
1 | COc1cccc(NC(=S)N(CCN(C)C)[C@@H](C)c2ccncc2)c1 | 22.4% | 8 µg/mL (≈ 22.3 µM) | 4 µg/mL (≈ 11.2 µM) | 4 µg/mL (≈ 11.2 µM) | 7.1% | 59% | 5.7% | 5.8% | 2 µg/mL (≈ 5.58 µM) | 4 µg/mL (≈ 11.2 µM) | 4 µg/mL (≈ 11.2 µM) | 8 µg/mL (≈ 22.3 µM)
2 | O=C(NCCc1ccncc1)c1cnc2c(F)cccc2c1O | 23.1% | 8 µg/mL (≈ 25.7 µM) | 16 µg/mL (≈ 51.4 µM) | 8 µg/mL (≈ 25.7 µM) | 8.2% | 54.7% | 4.9% | 9.1% | 4 µg/mL (≈ 12.8 µM) | 16 µg/mL (≈ 51.4 µM) | 8 µg/mL (≈ 25.7 µM) | 16 µg/mL (≈ 51.4 µM)
3 | Nc1c(/C=N/NC(=O)c2ccncc2)ccc2c1C(=O)c1ccccc1C2=O | 20.3% | 8 µg/mL (≈ 21.6 µM) | 16 µg/mL (≈ 43.2 µM) | 8 µg/mL (≈ 21.6 µM) | 7.4% | 63.4% | 4.3% | 4.6% | 8 µg/mL (≈ 21.6 µM) | 2 µg/mL (≈ 5.4 µM) | 4 µg/mL (≈ 10.8 µM) | 16 µg/mL (≈ 43.2 µM)
4 | OC(Cn1cncn1)(Cn1cncn1)c1ccc(F)cc1F [FLUCONAZOLE] | 19.9% | > 64 µg/mL | > 64 µg/mL | 4 µg/mL (≈ 13.1 µM) | 6.3% | 67.2% | 4.1% | 2.5% | 2 µg/mL (≈ 6.53 µM) | 2 µg/mL (≈ 6.53 µM) | 2 µg/mL (≈ 6.53 µM) | 32 µg/mL (≈ 104 µM)
